Converted amounts (≈) assume the structure as drawn.
Key:
Staphylococcus aureus [1] = experiment: Antimicrobial activity against methicillin-sensitive Staphylococcus aureus by agar dilution method; format: functional
How it was run: (§1)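 MICs against clinical MRSA or MSSA isolates by CLSI agar dilution, with S. aureus ATCC 29213 as control strain. Percentage of susceptible isolates was calculated from the MICs using CLSI breakpoints.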

Staphylococcus aureus [2] = experiment: Antimicrobial activity against methicillin-sensitive Staphylococcus aureus assessed as susceptible isolates by agar dilution method; format: functional; how it was run: as §1
Staphylococcus aureus [3] = experiment: Antimicrobial activity against methicillin-resistant Staphylococcus aureus by agar dilution method; format: functional; how it was run: as §1
Staphylococcus aureus [4] = experiment: Antimicrobial activity against Heterovancomycin-resistant Staphylococcus aureus by agar dilution method; format: functional
How it was run: (§2)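 Clinical S. aureus isolates classed as hVISA or VISA by population analysis profiling. MICs by CLSI agar dilution, with S. aureus ATCC 29213 as control strain.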

Staphylococcus aureus [5] = experiment: Antimicrobial activity against vancomycin-resistant Staphylococcus aureus by agar dilution method; format: functional; how it was run: as §2
Staphylococcus [6] = experiment: Antimicrobial activity against Coagulase-negative Staphylococcus by agar dilution method; format: functional
How it was run: (§3)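 CLSI agar dilution MIC testing of clinical isolates of staphylococci and Listeria. S. aureus ATCC 29213 and S. pneumoniae ATCC 49619 served as control strains. The percentage of susceptible isolates was calculated from CLSI breakpoints.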

Staphylococcus [7] = experiment: Antimicrobial activity against Coagulase-negative Staphylococcus assessed as susceptible isolates by agar dilution method; format: functional; how it was run: as §3
[8] = tested on: Streptococcus sp. 'group A'; experiment: Antimicrobial activity against Group A Streptococcus by agar dilution method; format: functional
How it was run: (§4)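 Clinical isolates of beta-hemolytic streptococci, S. mitis and S. pneumoniae were tested by CLSI methodology, with Mueller-Hinton medium supplemented with 5% lysed horse blood. S. aureus ATCC 29213 and S. pneumoniae ATCC 49619 served as control strains. The percentage of susceptible isolates was derived from CLSI breakpoints.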

[9] = tested on: Streptococcus sp. 'group A'; experiment: Antimicrobial activity against Group A Streptococcus assessed as susceptible isolates by agar dilution method; format: functional; how it was run: as §4
[10] = tested on: Streptococcus sp. 'group B'; experiment: Antimicrobial activity against Group B Streptococcus by agar dilution method; format: functional; how it was run: as §4
[11] = tested on: Streptococcus sp. 'group B'; experiment: Antimicrobial activity against Group B Streptococcus assessed as susceptible isolates by agar dilution method; format: functional; how it was run: as §4
[12] = Antimicrobial activity against Group C Streptococcus by agar dilution method; format: functional; details: Streptococcus sp. 'group C'; how it was run: as §4
[13] = Antimicrobial activity against Group C Streptococcus assessed as susceptible isolates by agar dilution method; format: functional, Streptococcus sp. 'group C'; how it was run: as §4
[14] = Antimicrobial activity against Group G Streptococcus by agar dilution method; format: functional; details: Streptococcus sp. 'group G'; how it was run: as §4
[15] = Antimicrobial activity against Group G Streptococcus assessed as susceptible isolates by agar dilution method; format: functional, Streptococcus sp. 'group G'; how it was run: as §4
Streptococcus pneumoniae [16] = experiment: Antimicrobial activity against Streptococcus pneumoniae by agar dilution method; format: functional; how it was run: as §4
Streptococcus pneumoniae [17] = experiment: Antimicrobial activity against Streptococcus pneumoniae assessed as susceptible isolates by agar dilution method; format: functional; how it was run: as §4
Corynebacterium sp. [18] = experiment: Antimicrobial activity against Corynebacterium spp. by agar dilution method; format: functional
Corynebacterium sp. [19] = experiment: Antimicrobial activity against Corynebacterium spp. assessed as susceptible isolates by agar dilution method; format: functional
Listeria monocytogenes [20] = experiment: Antimicrobial activity against Listeria monocytogenes by agar dilution method; format: functional; how it was run: as §3
Listeria monocytogenes [21] = experiment: Antimicrobial activity against Listeria monocytogenes assessed as susceptible isolates by agar dilution method; format: functional; how it was run: as §3
Streptococcus mitis [22] = experiment: Antimicrobial activity against Streptococcus mitis assessed as susceptible isolates by agar dilution method; format: functional; details: in the assay text read “broth dilution method” for “agar dilution method”; how it was run: as §4
Streptococcus mitis [23] = experiment: Antimicrobial activity against Streptococcus mitis by broth dilution method
Staphylococcus aureus [24] = experiment: Antimicrobial activity against Heterovancomycin-resistant Staphylococcus aureus assessed as susceptible isolates by agar dilution method; format: functional
Staphylococcus aureus [25] = experiment: Antimicrobial activity against vancomycin-resistant Staphylococcus aureus assessed as susceptible isolates by agar dilution method; format: functional

## COc1ncc(C2c3ccccc3C=NN2C(=O)/C=C/c2cc(Cc3cnc(N)nc3N)cc(OC)c2OC)cn1 (configuration not stated)
Staphylococcus aureus [1]
  MIC50: 0.03 µg/mL (≈ 0.0543 µM)
  MIC90: 0.03 µg/mL (≈ 0.0543 µM)
Staphylococcus aureus [2]
  Activity: 100%
Staphylococcus aureus [3]
  MIC: 0.015 µg/mL (≈ 0.0271 µM)
  MIC50: 0.015 µg/mL (≈ 0.0271 µM)
  MIC90: 0.06 µg/mL (≈ 0.109 µM)
Staphylococcus aureus [4]
  MIC50: 0.03 µg/mL (≈ 0.0543 µM)
  MIC90: 0.06 µg/mL (≈ 0.109 µM)
Staphylococcus aureus [5]
  MIC50: 0.03 µg/mL (≈ 0.0543 µM)
  MIC90: 0.25 µg/mL (≈ 0.452 µM)
Staphylococcus [6]
  MIC50: 0.06 µg/mL (≈ 0.109 µM)
  MIC90: 8 µg/mL (≈ 14.5 µM)
Staphylococcus [7]
  Activity: 86%
[8]
  MIC50: 0.06 µg/mL (≈ 0.109 µM)
  MIC90: 0.06 µg/mL (≈ 0.109 µM)
[9]
  Activity: 100%
[10]
  MIC50: 0.03 µg/mL (≈ 0.0543 µM)
  MIC90: 0.06 µg/mL (≈ 0.109 µM)
[11]
  Activity: 100%
[12]
  MIC50: 0.015 µg/mL (≈ 0.0271 µM)
  MIC90: 0.06 µg/mL (≈ 0.109 µM)
[13]
  Activity: 100%
[14]
  MIC50: 0.03 µg/mL (≈ 0.0543 µM)
  MIC90: 0.06 µg/mL (≈ 0.109 µM)
[15]
  Activity: 100%
Streptococcus pneumoniae [16]
  MIC50: 0.06 µg/mL (≈ 0.109 µM)
  MIC90: 0.12 µg/mL (≈ 0.217 µM)
Streptococcus pneumoniae [17]
  Activity: 100%
Corynebacterium sp. [18]
  MIC50: 0.06 µg/mL (≈ 0.109 µM)
  MIC90: 4 µg/mL (≈ 7.24 µM)
Corynebacterium sp. [19]
  Activity: 83%
Listeria monocytogenes [20]
  MIC: 0.015 µg/mL (≈ 0.0271 µM)
  MIC50: 0.015 µg/mL (≈ 0.0271 µM)
  MIC90: 0.015 µg/mL (≈ 0.0271 µM)
Listeria monocytogenes [21]
  Activity: 100%
Streptococcus mitis [22]
  Activity: 100%
Streptococcus mitis [23]
  MIC: < 0.008 µg/mL
  MIC50: < 0.008 µg/mL

## CCCCCCCCCC(=O)N[C@@H](Cc1c[nH]c2ccccc12)C(=O)N[C@H](CC(N)=O)C(=O)N[C@@H](CC(=O)O)C(=O)N[C@@H]1C(=O)NCC(=O)N[C@@H](CCCN)C(=O)N[C@@H](CC(=O)O)C(=O)N[C@H](C)C(=O)N[C@@H](CC(=O)O)C(=O)NCC(=O)N[C@H](CO)C(=O)N[C@@H]([C@H](C)CC(=O)O)C(=O)N[C@@H](CC(=O)c2ccccc2N)C(=O)O[C@@H]1C
Staphylococcus aureus [1]
  MIC50: 0.25 µg/mL (≈ 0.154 µM)
  MIC90: 0.25 µg/mL (≈ 0.154 µM)
Staphylococcus aureus [2]
  Activity: 100%
Staphylococcus aureus [3]
  MIC: 0.12 µg/mL (≈ 0.074 µM)
  MIC50: 0.12 µg/mL (≈ 0.074 µM)
  MIC90: 0.25 µg/mL (≈ 0.154 µM)
Staphylococcus aureus [4]
  MIC50: 0.5 µg/mL (≈ 0.309 µM)
  MIC90: 0.5 µg/mL (≈ 0.309 µM)
Staphylococcus aureus [24]
  Activity: 96%
Staphylococcus aureus [5]
  MIC50: 1 µg/mL (≈ 0.617 µM)
  MIC90: 2 µg/mL (≈ 1.23 µM)
Staphylococcus aureus [25]
  Activity: 71%
Staphylococcus [6]
  MIC50: 0.25 µg/mL (≈ 0.154 µM)
  MIC90: 0.5 µg/mL (≈ 0.309 µM)
Staphylococcus [7]
  Activity: 100%
[8]
  MIC: 0.015 µg/mL (≈ 0.00926 µM)
  MIC50: 0.015 µg/mL (≈ 0.00926 µM)
  MIC90: 0.03 µg/mL (≈ 0.0185 µM)
[9]
  Activity: 100%
[10]
  MIC: 0.015 µg/mL (≈ 0.00926 µM)
  MIC50: 0.015 µg/mL (≈ 0.00926 µM)
  MIC90: 0.06 µg/mL (≈ 0.037 µM)
[11]
  Activity: 100%
[12]
  MIC50: 0.03 µg/mL (≈ 0.0185 µM)
  MIC90: 0.12 µg/mL (≈ 0.074 µM)
[13]
  Activity: 100%
[14]
  MIC: 0.015 µg/mL (≈ 0.00926 µM)
  MIC50: 0.015 µg/mL (≈ 0.00926 µM)
  MIC90: 0.03 µg/mL (≈ 0.0185 µM)
[15]
  Activity: 100%
Streptococcus pneumoniae [16]
  MIC50: 0.06 µg/mL (≈ 0.037 µM)
  MIC90: 0.12 µg/mL (≈ 0.074 µM)
Corynebacterium sp. [18]
  MIC50: 0.06 µg/mL (≈ 0.037 µM)
  MIC90: 0.12 µg/mL (≈ 0.074 µM)
Listeria monocytogenes [20]
  MIC50: 1 µg/mL (≈ 0.617 µM)
  MIC90: 2 µg/mL (≈ 1.23 µM)
Streptococcus mitis [23]
  MIC: 0.006 µg/mL (≈ 0.0037 µM)
  MIC50: 0.25 µg/mL (≈ 0.154 µM)

## CC(=O)NC[C@H]1CN(c2ccc(N3CCOCC3)c(F)c2)C(=O)O1 [LINEZOLID]
Staphylococcus aureus [1]
  MIC50: 2 µg/mL (≈ 5.93 µM)
  MIC90: 2 µg/mL (≈ 5.93 µM)
Staphylococcus aureus [2]
  Activity: 100%
Staphylococcus aureus [3]
  MIC50: 2 µg/mL (≈ 5.93 µM)
  MIC90: 2 µg/mL (≈ 5.93 µM)
Staphylococcus aureus [4]
  MIC: 1 µg/mL (≈ 2.96 µM)
  MIC50: 1 µg/mL (≈ 2.96 µM)
  MIC90: 2 µg/mL (≈ 5.93 µM)
Staphylococcus aureus [5]
  MIC50: 1 µg/mL (≈ 2.96 µM)
  MIC90: 2 µg/mL (≈ 5.93 µM)
Staphylococcus [6]
  MIC50: 1 µg/mL (≈ 2.96 µM)
  MIC90: 2 µg/mL (≈ 5.93 µM)
Staphylococcus [7]
  Activity: 100%
[8]
  MIC50: 1 µg/mL (≈ 2.96 µM)
  MIC90: 1 µg/mL (≈ 2.96 µM)
[9]
  Activity: 100%
[10]
  MIC: 1 µg/mL (≈ 2.96 µM)
  MIC50: 1 µg/mL (≈ 2.96 µM)
  MIC90: 2 µg/mL (≈ 5.93 µM)
[11]
  Activity: 100%
[12]
  MIC: 1 µg/mL (≈ 2.96 µM)
  MIC50: 1 µg/mL (≈ 2.96 µM)
  MIC90: 2 µg/mL (≈ 5.93 µM)
[13]
  Activity: 100%
[14]
  MIC50: 2 µg/mL (≈ 5.93 µM)
  MIC90: 2 µg/mL (≈ 5.93 µM)
[15]
  Activity: 100%
Streptococcus pneumoniae [16]
  MIC50: 1 µg/mL (≈ 2.96 µM)
  MIC90: 2 µg/mL (≈ 5.93 µM)
Streptococcus pneumoniae [17]
  Activity: 100%
Corynebacterium sp. [18]
  MIC50: 0.06 µg/mL (≈ 0.178 µM)
  MIC90: 0.12 µg/mL (≈ 0.356 µM)
Listeria monocytogenes [20]
  MIC: 2 µg/mL (≈ 5.93 µM)
  MIC50: 2 µg/mL (≈ 5.93 µM)
  MIC90: 2 µg/mL (≈ 5.93 µM)
Streptococcus mitis [23]
  MIC50: 1 µg/mL (≈ 2.96 µM)

From ChEMBL document CHEMBL1649269, “In vitro activities of three new dihydrofolate reductase inhibitors against clinical isolates of gram-positive bacteria” (2009)
